In ChEMBL document CHEMBL3120097, “HCV NS5A replication complex inhibitors. Part 4. Optimization for genotype 1a replicon inhibitory activity” (J Med Chem, 2014):

Assays:
Hepatitis C virus [1] = assay: Antiviral activity against HCV genotype 2a JFH; assay type: functional, organism-based, Hepacivirus hominis; settings: subtype 2a JFH
[2] = tested on: Bovine viral diarrhea virus 1; assay: Antiviral activity against BVDV infected in bovine MDBK cells after 72 hrs by luciferase reporter gene assay; assay type: functional, organism-based; settings: Bovine viral diarrhea virus isolates and strains
Hepatitis C virus [3] = assay: Antiviral activity against HCV genotype 4a; assay type: functional, organism-based, Hepacivirus hominis
[4] = Cytotoxicity against bovine MDBK cells after 3 days by CellTitre-Blue assay; assay type: cell-based, Bos taurus; settings: cattle
Hepatitis C virus [5] = assay: Antiviral activity against HCV genotype 1b infected in human HuH7 cells after 72 hrs by FRET assay; assay type: functional, organism-based, Hepacivirus hominis; settings: Huh-7, 72 h
Outline: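 Replicon cells seeded 10K/well, attached overnight; compounds added with 0.5% v/v DMSO vehicle controls, typically 72 h. Alamar blue read first, then cells PBS-rinsed and lysed with reagent holding 150 mM NaCl and 20 μM final EDANS/DABCYL NS3 protease peptide; kinetic fluorescence 340/490 nm. EC₅₀ = concentration halving background-subtracted FRET signal versus DMSO wells.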

Hepatitis C virus [6] = assay: Antiviral activity against HCV genotype 1a H77c infected in human HuH7 cells after 3 days by luciferase reporter gene assay; assay type: functional, organism-based, Hepacivirus hominis; settings: Huh-7, 72 h
Outline: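 Titrated compounds in 384-well plates seeded with replicon cells, 2.4 × 10³/well in DMEM with 4% FCS, final DMSO 0.5% v/v; 3 days at 37 °C. Renilla luciferase read with EnduRen substrate at […] final after ≥1 h at 37 °C; EC₅₀ from four-parameter logistic fit.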

[7] = Cytotoxicity against human Huh7.5 cells; assay type: cell-based, Huh-7
Hepatitis C virus [8] = assay: Antiviral activity against HCV genotype 1a H77c infected in human HuH7 cells after 5 days by ELISA; assay type: functional, organism-based, Hepacivirus hominis; settings: Huh-7, 120 h
Outline: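 Genotype 1a (H77c) replicon cells, 1.5 × 10⁴/well in DMEM + 10% FBS, attached overnight at 37 °C; serially diluted compounds (in FBS-free DMEM) added, 5 days at 37 °C. Cells dried overnight at 37 °C to fix, Triton-permeabilized, casein-blocked; NS5A antiserum then HRP secondary, chemiluminescent read. Inhibition relative to untreated wells; background set with 500 nM NS3 inhibitor.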

Hepatitis C virus [9] = assay: Antiviral activity against HCV genotype 1a H77c infected in human HuH7 cells after 72 hrs; settings: Huh-7, 72 h

SMILES	EC50 (Hepatitis C virus [1]) [nM]	EC50 [2] [nM]	EC50 (Hepatitis C virus [3]) [nM]	EC50 (Hepatitis C virus [5]) [nM]	EC50 (Hepatitis C virus [6]) [nM]	EC50 (Hepatitis C virus [8]) [nM]	EC50 (Hepatitis C virus [9]) [nM]	CC50 at 72 h [4] [nM]	CC50 [7] [nM]
COc1cccc2c(C(=O)N3CCC[C@H]3C(=O)Nc3ccc(C#Cc4ccc(NC(=O)[C@@H]5CCCN5C(=O)c5nc(Cl)cc6c(OC)cccc56)cc4)cc3)nc(Cl)cc12	–	> 10000	–	23	18	–	–	> 10000	–
COc1cccc2c(C(=O)N3CCC[C@H]3C(=O)Nc3ccc(-c4cc(-c5ccc(NC(=O)[C@@H]6CCCN6C(=O)c6nc(Cl)cc7c(OC)cccc67)cc5)[nH]n4)cc3)nc(Cl)cc12	–	> 10000	–	11	120	–	–	> 10000	–
COc1cccc2c(C(=O)N3CCC[C@H]3C(=O)Nc3ccc(-c4cnc(-c5ccc(NC(=O)[C@@H]6CCCN6C(=O)c6nc(Cl)cc7c(OC)cccc67)cc5)o4)cc3)nc(Cl)cc12	–	> 10000	–	34	52	–	–	> 10000	–

Now from value to molecule, other results behind:

EC50 (Hepatitis C virus [1]) [nM]	EC50 [2] [nM]	EC50 (Hepatitis C virus [3]) [nM]	EC50 (Hepatitis C virus [5]) [nM]	EC50 (Hepatitis C virus [6]) [nM]	EC50 (Hepatitis C virus [8]) [nM]	EC50 (Hepatitis C virus [9]) [nM]	SMILES	CC50 at 72 h [4] [nM]	CC50 [7] [nM]
79	> 5000	157	–	–	–	–	O=C(Nc1ccc(/C=C/c2ccc(NC(=O)[C@@H]3CCCN3C(=O)Cc3ccccc3)cc2)cc1)[C@@H]1CCCN1C(=O)Cc1ccccc1	> 30000	–
–	> 5000	–	100	6300	–	–	O=C(Nc1ccc(/C=C/c2ccc(NC(=O)[C@@H]3CCCN3C(=O)c3ccccc3)cc2)cc1)[C@@H]1CCCN1C(=O)c1ccccc1	> 10000	–
–	> 10000	–	4.8	1370	–	–	O=C(Nc1ccc(-c2cc(-c3ccc(NC(=O)[C@@H]4CCCN4C(=O)Cc4ccccc4)cc3)[nH]n2)cc1)[C@@H]1CCCN1C(=O)Cc1ccccc1	> 10000	–
2.2	> 10000	> 1000	7	–	37	–	COc1cccc2c(C(=O)N3CCC[C@H]3C(=O)Nc3ccc(/C=C/c4ccc(NC(=O)[C@@H]5CCCN5C(=O)c5nc(Cl)cc6c(OC)cccc56)cc4)cc3)nc(Cl)cc12	> 10000	> 10000
–	> 5000	–	280	–	–	3100	O=C(Nc1ccc(/C=C/c2ccc(NC(=O)[C@@H]3CCCN3C(=O)c3cc4ccccc4cn3)cc2)cc1)[C@@H]1CCCN1C(=O)c1cc2ccccc2cn1	> 10000	–
